Test results: ChEMBL document CHEMBL4184148 (Bioorg Med Chem Lett, 2017)

What was measured:
[1] = tested on: Tyrosine-protein kinase ABL1 (Homo sapiens), P00519 [T315I]; assay: Binding affinity to human phosphorylated ABL1 T315I mutant (S229 to K512 residues) expressed in HEK293 cells at 1 uM by Kinomescan method relative to control; assay type: cell-based
[2] = biological target: Death-associated protein kinase 2 (Homo sapiens) (UniProt Q9UIK4); assay: Binding affinity to wild-type human full length DAPK2 (M1 to S370 residues) expressed in Escherichia coli BL21 at 1 uM by Kinomescan method relative to control
Summary of the method: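 Run as one kinome-wide competition binding panel with each compound at a single fixed concentration. Results were plotted as a kinome-wide selectivity map.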

[3] = biological target: Ephrin type-A receptor 2 (Homo sapiens) (UniProt P29317); assay: Binding affinity to wild-type human partial length EPHA2 (T593 to V891 residues) expressed in Escherichia coli BL21 at 1 uM by Kinomescan method relative to control
[4] = biological target: Ephrin type-A receptor 5 (Homo sapiens) (UniProt P54756); assay: Binding affinity to wild-type human partial length EPHA5 (T627 to V930 residues) expressed in Escherichia coli BL21 at 1 uM by Kinomescan method relative to control
[5] = biological target: Inhibitor of nuclear factor kappa-B kinase subunit epsilon (Homo sapiens) (UniProt Q14164); assay: Binding affinity to wild-type human full length IKK-epsilon (M1 to V716 residues) expressed in HEK293 cells at 1 uM by Kinomescan method relative to control; assay type: cell-based
[6] = biological target: Interleukin-1 receptor-associated kinase 4 (Homo sapiens) (UniProt Q9NWZ3); assay: Binding affinity to wild-type human partial length IRAK4 (M1 to S460 residues) expressed in HEK293 cells at 1 uM by Kinomescan method relative to control; assay type: cell-based
[7] = biological target: Tyrosine-protein kinase JAK3 (Homo sapiens) (UniProt P52333); assay: Binding affinity to wild-type human partial length JAK3 JH1 catalytic domain (I781 to S1124 residues) expressed in HEK293 cells at 1 uM by Kinomescan method relative to control; assay type: cell-based
[8] = biological target: Myosin light chain kinase family member 4 (Homo sapiens) (UniProt Q86YV6); assay: Binding affinity to wild-type human partial length MYLK4 (V79 to S380 residues) expressed in Escherichia coli BL21 at 1 uM by Kinomescan method relative to control
[9] = biological target: Serine/threonine-protein kinase Nek11 (Homo sapiens) (UniProt Q8NG66); assay: Binding affinity to wild-type human partial length NEK11 (M1 to E313 residues) expressed in HEK293 cells at 1 uM by Kinomescan method relative to control; assay type: cell-based
[10] = biological target: Serine/threonine-protein kinase Nek7 (Homo sapiens) (UniProt Q8TDX7); assay: Binding affinity to wild-type human full length NEK7 (M1 to S302 residues) expressed in Escherichia coli BL21 at 1 uM by Kinomescan method relative to control
Summary of the method: (§1)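 Kinome-wide competition binding panel run by an outside provider, with each compound tested at a single concentration. Activity is read against the kinase panel.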

[11] = biological target: Serine/threonine-protein kinase OSR1 (Homo sapiens) (UniProt O95747); assay: Binding affinity to wild-type human full length OSR1 (M1 to S527 residues) expressed in HEK293 cells at 1 uM by Kinomescan method relative to control; assay type: cell-based; summary of the method: as §1
[12] = tested on: Phosphatidylinositol 4,5-bisphosphate 3-kinase catalytic subunit alpha isoform (Homo sapiens), P42336 [I800L]; assay: Binding affinity to human partial length PIK3CA I800L mutant (R108 to N1068 residues) expressed in HEK293 cells at 1 uM by Kinomescan method relative to control; assay type: cell-based
[13] = tested on: Phosphatidylinositol 4,5-bisphosphate 3-kinase catalytic subunit alpha isoform (Homo sapiens), P42336 [Q546K]; assay: Binding affinity to human partial length PIK3CA Q546K mutant (R108 to N1068 residues) expressed in HEK293 cells at 1 uM by Kinomescan method relative to control; assay type: cell-based
[14] = biological target: Serine/threonine-protein kinase N1 (Homo sapiens) (UniProt Q16512); assay: Binding affinity to wild-type human partial length PKN1 (E598 to C948 residues) expressed in Escherichia coli BL21 at 1 uM by Kinomescan method relative to control
[15] = biological target: Protein kinase C epsilon type (Homo sapiens) (UniProt Q02156); assay: Binding affinity to wild-type human partial length PRKCE (A378 to P737 residues) expressed in HEK293 cells at 1 uM by Kinomescan method relative to control; assay type: cell-based
[16] = biological target: Protein kinase C eta type (Homo sapiens) (UniProt P24723); assay: Binding affinity to wild-type human partial length PRKCH (S324 to P683 residues) expressed in Escherichia coli BL21 at 1 uM by Kinomescan method relative to control
[17] = biological target: Interferon-induced, double-stranded RNA-activated protein kinase (Homo sapiens) (UniProt P19525); assay: Binding affinity to wild-type human partial length PRKR (F247 to C551 residues) expressed in Escherichia coli BL21 at 1 uM by Kinomescan method relative to control
[18] = tested on: Proto-oncogene tyrosine-protein kinase receptor Ret (Homo sapiens), P07949 [V804M]; assay: Binding affinity to human partial length RET V804M mutant (E713 to D1014 residues) expressed in Escherichia coli BL21 at 1 uM by Kinomescan method relative to control
[19] = biological target: Serine/threonine-protein kinase 33 (Homo sapiens) (UniProt Q9BYT3); assay: Binding affinity to wild-type human full length STK33 (M1 to L514 residues) expressed in Escherichia coli BL21 at 1 uM by Kinomescan method relative to control; summary of the method: as §1
[20] = biological target: Serine/threonine-protein kinase TAO1 (Homo sapiens) (UniProt Q7L7X3); assay: Binding affinity to wild-type human partial length TAOK1 (M1 to A320 residues) expressed in HEK293 cells at 1 uM by Kinomescan method relative to control; assay type: cell-based
[21] = biological target: Transient receptor potential cation channel subfamily M member 6 (Homo sapiens) (UniProt Q9BX84); assay: Binding affinity to wild-type human partial length TRPM6 (Q1723 to I1998 residues) expressed in HEK293 cells at 1 uM by Kinomescan method relative to control; assay type: cell-based
[22] = biological target: Serine/threonine-protein kinase ULK1 (Homo sapiens) (UniProt O75385); assay: Binding affinity to wild-type human partial length ULK1 (M1 to T309 residues) expressed in HEK293 cells at 1 uM by Kinomescan method relative to control; assay type: cell-based
[23] = biological target: Phosphatidylinositol 3-kinase catalytic subunit type 3 (Homo sapiens) (UniProt Q8NEB9); assay: Binding affinity to wild-type human partial length VPS34 (S282 to H879 residues) expressed in HEK293 cells at 1 uM by Kinomescan method relative to control; assay type: cell-based
[24] = biological target: Serine/threonine-protein kinase WNK4 (Homo sapiens) (UniProt Q96J92); assay: Binding affinity to wild-type human partial length WNK4 (A31 to D461 residues) expressed in HEK293 cells at 1 uM by Kinomescan method relative to control; assay type: cell-based
Sequence of Serine/threonine-protein kinase WNK4 (Homo sapiens) (Q96J92 whole entry, the tested form may be a part): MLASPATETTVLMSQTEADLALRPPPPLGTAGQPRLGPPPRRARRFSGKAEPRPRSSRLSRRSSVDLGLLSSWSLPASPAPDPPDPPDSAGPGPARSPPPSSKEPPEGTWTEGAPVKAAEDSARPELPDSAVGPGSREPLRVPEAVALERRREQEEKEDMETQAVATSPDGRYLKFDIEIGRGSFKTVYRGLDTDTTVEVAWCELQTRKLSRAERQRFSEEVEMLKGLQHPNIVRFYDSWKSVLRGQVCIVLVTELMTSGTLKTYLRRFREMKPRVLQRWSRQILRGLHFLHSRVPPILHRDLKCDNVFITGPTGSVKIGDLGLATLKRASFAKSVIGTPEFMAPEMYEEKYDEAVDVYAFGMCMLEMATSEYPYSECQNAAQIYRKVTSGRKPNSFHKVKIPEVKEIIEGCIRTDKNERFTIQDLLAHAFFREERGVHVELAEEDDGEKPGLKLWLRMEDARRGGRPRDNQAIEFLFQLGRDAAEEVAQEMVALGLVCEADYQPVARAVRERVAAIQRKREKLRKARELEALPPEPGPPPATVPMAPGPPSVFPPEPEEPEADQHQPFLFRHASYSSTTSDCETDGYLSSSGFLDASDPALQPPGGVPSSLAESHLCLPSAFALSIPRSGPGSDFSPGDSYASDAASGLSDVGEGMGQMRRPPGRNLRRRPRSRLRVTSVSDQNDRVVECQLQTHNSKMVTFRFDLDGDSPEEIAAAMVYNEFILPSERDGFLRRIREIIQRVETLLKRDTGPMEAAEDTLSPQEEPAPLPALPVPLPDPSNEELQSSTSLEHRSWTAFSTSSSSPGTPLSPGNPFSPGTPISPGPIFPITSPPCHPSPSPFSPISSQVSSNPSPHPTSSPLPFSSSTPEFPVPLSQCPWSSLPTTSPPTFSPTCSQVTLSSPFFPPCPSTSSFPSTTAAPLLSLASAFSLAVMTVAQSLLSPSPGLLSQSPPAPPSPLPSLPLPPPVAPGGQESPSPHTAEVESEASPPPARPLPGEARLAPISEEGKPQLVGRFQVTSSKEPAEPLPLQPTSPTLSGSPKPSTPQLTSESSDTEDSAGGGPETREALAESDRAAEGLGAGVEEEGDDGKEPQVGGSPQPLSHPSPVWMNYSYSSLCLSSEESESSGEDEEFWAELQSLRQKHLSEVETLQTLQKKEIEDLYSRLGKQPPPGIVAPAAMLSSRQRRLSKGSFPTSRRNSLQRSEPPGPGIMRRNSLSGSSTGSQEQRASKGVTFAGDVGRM

Sequence of Phosphatidylinositol 4,5-bisphosphate 3-kinase catalytic subunit alpha isoform (Homo sapiens), P42336 [I800L] (P42336 whole entry I800L, the tested form may be a part, canonical isoform): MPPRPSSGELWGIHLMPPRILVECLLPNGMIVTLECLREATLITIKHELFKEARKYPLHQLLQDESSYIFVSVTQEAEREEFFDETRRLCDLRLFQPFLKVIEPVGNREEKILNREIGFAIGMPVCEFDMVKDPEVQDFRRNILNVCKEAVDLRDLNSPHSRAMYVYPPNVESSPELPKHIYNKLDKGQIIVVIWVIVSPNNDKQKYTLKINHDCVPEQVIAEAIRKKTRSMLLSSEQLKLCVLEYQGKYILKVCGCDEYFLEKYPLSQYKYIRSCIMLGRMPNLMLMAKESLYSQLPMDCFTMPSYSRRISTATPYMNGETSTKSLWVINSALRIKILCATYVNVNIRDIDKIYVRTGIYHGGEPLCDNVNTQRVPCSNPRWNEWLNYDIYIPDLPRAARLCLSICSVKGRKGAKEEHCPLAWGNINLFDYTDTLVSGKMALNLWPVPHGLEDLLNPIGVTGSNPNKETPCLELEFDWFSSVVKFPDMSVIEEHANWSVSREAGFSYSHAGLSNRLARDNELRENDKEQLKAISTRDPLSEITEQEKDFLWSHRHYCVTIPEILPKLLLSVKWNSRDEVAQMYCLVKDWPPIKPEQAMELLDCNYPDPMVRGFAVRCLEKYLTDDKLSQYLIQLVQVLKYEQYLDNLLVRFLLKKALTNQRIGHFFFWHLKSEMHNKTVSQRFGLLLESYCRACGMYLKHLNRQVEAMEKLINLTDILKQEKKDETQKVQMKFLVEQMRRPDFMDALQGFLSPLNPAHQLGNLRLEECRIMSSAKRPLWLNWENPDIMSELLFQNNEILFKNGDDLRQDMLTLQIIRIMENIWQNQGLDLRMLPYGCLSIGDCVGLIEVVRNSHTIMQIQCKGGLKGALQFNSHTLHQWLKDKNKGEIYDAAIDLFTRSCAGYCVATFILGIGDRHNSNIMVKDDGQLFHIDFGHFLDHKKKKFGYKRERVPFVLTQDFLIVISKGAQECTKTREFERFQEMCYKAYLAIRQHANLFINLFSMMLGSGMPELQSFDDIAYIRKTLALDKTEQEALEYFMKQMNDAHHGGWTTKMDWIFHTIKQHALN
Sequence of Proto-oncogene tyrosine-protein kinase receptor Ret (Homo sapiens), P07949 [V804M] (P07949 whole entry V804M, the tested form may be a part): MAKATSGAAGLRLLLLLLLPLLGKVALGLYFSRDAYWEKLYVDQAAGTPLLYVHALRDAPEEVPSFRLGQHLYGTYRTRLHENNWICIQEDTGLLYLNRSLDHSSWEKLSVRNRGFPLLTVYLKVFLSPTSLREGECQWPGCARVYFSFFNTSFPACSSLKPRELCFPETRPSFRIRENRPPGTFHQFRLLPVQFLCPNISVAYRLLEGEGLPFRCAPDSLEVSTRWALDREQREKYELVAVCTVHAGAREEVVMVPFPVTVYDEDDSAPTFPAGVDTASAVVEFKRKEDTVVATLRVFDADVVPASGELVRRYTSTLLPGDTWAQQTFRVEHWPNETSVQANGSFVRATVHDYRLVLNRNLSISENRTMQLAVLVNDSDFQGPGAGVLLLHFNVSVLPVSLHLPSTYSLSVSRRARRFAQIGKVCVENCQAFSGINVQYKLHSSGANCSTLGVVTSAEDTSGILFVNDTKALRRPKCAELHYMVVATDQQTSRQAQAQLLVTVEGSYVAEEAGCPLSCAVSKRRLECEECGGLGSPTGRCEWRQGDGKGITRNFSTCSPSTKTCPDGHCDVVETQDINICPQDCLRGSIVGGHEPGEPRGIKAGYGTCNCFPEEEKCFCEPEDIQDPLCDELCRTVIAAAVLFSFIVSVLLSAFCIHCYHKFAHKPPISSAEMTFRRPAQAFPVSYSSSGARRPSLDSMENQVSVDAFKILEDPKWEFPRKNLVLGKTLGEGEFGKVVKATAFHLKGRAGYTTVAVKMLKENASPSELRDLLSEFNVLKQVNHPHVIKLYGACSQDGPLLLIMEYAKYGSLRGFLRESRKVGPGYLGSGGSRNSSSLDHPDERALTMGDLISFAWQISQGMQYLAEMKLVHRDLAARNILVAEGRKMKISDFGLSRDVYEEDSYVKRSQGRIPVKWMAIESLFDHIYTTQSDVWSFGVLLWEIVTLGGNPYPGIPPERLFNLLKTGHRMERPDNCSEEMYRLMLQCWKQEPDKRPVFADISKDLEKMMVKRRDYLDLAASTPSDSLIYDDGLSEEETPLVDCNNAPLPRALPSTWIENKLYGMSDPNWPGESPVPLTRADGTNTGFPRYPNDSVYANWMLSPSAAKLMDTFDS
Sequence of Inhibitor of nuclear factor kappa-B kinase subunit epsilon (Homo sapiens) (Q14164 whole entry, the tested form may be a part): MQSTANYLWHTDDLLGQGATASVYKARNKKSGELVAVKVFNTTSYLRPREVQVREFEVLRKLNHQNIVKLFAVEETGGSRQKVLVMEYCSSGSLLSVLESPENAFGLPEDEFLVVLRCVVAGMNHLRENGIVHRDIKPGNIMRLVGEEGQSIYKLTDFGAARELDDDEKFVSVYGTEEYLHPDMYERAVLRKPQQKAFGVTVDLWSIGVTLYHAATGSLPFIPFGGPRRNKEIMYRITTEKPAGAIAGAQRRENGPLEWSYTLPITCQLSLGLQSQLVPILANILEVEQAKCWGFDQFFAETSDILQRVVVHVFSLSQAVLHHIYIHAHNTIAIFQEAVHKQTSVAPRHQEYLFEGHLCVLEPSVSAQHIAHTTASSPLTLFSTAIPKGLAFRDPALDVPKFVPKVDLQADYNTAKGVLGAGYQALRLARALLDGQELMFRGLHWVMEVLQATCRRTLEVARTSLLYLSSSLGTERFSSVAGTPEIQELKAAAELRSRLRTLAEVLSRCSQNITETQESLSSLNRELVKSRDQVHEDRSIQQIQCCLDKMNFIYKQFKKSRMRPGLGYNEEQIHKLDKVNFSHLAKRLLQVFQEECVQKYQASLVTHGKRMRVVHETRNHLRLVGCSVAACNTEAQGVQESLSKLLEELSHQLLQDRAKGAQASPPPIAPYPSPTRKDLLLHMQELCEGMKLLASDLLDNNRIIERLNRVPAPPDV
Sequence of Serine/threonine-protein kinase Nek7 (Homo sapiens) (Q8TDX7 whole entry, looked up, the tested form may be a part): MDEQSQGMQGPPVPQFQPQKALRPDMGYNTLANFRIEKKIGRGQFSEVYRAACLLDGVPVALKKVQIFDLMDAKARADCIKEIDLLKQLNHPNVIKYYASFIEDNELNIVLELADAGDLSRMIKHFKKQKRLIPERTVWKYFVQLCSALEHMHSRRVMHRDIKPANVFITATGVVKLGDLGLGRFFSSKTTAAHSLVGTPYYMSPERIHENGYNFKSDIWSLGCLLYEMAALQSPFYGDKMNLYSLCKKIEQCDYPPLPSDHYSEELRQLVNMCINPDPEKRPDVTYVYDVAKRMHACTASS
Sequence of Serine/threonine-protein kinase 33 (Homo sapiens) (Q9BYT3 whole entry, looked up, the tested form may be a part): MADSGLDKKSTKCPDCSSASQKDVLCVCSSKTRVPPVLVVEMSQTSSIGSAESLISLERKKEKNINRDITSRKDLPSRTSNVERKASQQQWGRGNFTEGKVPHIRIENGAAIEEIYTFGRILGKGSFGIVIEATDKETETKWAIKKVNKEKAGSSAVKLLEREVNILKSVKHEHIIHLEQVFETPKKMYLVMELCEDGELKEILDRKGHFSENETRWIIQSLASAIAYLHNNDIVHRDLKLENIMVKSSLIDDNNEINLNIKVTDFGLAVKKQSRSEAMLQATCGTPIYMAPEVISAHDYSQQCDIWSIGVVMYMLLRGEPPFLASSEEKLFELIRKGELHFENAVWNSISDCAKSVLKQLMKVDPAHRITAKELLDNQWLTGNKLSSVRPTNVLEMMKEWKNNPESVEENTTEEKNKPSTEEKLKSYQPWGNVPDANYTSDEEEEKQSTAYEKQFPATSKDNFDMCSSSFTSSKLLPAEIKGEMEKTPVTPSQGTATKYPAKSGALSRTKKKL

For `C=CC(=O)Nc1ccc(C(=O)Nc2ccc(Nc3ncc4c(n3)N(C)c3ccc(C)cc3C(=O)N4C)cc2)cc1`, the Activity [1] was 99%, the Activity [2] was 100% and the Activity [3] was 93%. It also gave an Activity [4] of 100%, an Activity [5] of 88% and an Activity [6] of 95%. The Activity [7] was 88%, the Activity [8] was 100% and the Activity [9] was 100%. The Activity [10] was 100%, the Activity [11] was 99% and the Activity [12] was 76%. It also gave an Activity [13] of 77%, an Activity [14] of 82% and an Activity [15] of 87%. For the same compound, the Activity [16] was 100%, the Activity [17] was 90% and the Activity [18] was 68%. The Activity [19] was 99%, the Activity [20] was 92% and the Activity [21] was 96%. The Activity [22] was 79%, the Activity [23] was 99% and the Activity [24] was 99%.

In the case of `CCC(=O)Nc1ccc(C(=O)Nc2ccc(Nc3ncc4c(n3)N(C)c3ccc(C)cc3C(=O)N4C)cc2)cc1`, the Activity [1] is reported as 100%, the Activity [2] is reported as 91% and the Activity [3] is reported as 96%. For the same compound, the Activity [4] was 94%, the Activity [5] was 68% and the Activity [6] was 79%. For the same compound, the Activity [7] was 100%, the Activity [8] was 100% and the Activity [9] was 96%. It also gave an Activity [10] of 95%, an Activity [11] of 90% and an Activity [12] of 78%. For the same compound, the Activity [13] was 78%, the Activity [14] was 100% and the Activity [15] was 100%. The Activity [16] was 100%, the Activity [17] was 100% and the Activity [18] was 70%. For the same compound, the Activity [19] was 79%, the Activity [20] was 89% and the Activity [21] was 100%. For the same compound, the Activity [22] was 91%, the Activity [23] was 100% and the Activity [24] was 85%.
